Laboratory results as given in ChEMBL document CHEMBL4428117, “Discovery of novel free fatty acid receptor 1 agonists bearing triazole core via click chemistry” (Bioorg Med Chem, 2016).

Columns and labels:
[1] = target: Free fatty acid receptor 1 (Homo sapiens) (UniProt O14842); test: Agonist activity at human FFA1 receptor expressed in CHO cells assessed as intracellular calcium influx at 100 nM measured for 90 sec by Fluo-4-AM dye based FLIPR assay relative to control; assay type: functional, cell-based
Summary of the method: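 CHO cells stably expressing human FFA1 (NM_005303), 15 K cells/well, grown 12 h at 37 °C in 5% CO2, then HBSS wash. Ca2+ signal read by FLIPR for 90 s after addition. Activity = (test − vehicle)/(10 µM γ-linolenic acid − vehicle) × 100; mean of three independent experiments.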

Mus musculus [2] = test: Hypoglycemic effect in normal ICR mouse assessed as decrease in blood glucose AUC (0 to 2 hrs) at 50 mg/kg, po administered as single dose 30 mins prior to glucose challenge by OGTT relative to control; assay type: functional; set-up: scale not given: the % may be the effect or the level left
Summary of the method: (§1)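 Ten-week-old male ICR mice, fasted 12 h, randomized n = 6 per group. Single oral dose in 0.5% CMC given 30 min before oral glucose 3 g/kg. Tail-vein blood glucose measured by test strips at −30, 0, 15, 30, 45, 60 and 120 min; AUC0-2h calculated; mean ± SEM, Student's t-test vs vehicle.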

[3] = 1-octanol-phosphate buffer distribution coefficient, log D of compound at 100 uM at pH 7.4 after 24 hrs by HPLC based shake flask method; assay type: physicochemical
Summary of the method: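 Final concentration 100 µM, diluted from 10 mM DMSO stock, in 1:1 0.01 M phosphate buffer pH 7.4 and 1-octanol. Shaken 700 rpm for 24 h, then 1 h phase separation. Octanol phase diluted ×10 before HPLC, buffer phase injected directly, each in duplicate. LogD = octanol/buffer peak area at 254 nm, corrected with two calibration points; three independent experiments.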

Mus musculus [4] = test: Hypoglycemic effect in normal ICR mouse assessed as decrease in plasma glucose level at 50 mg/kg, po administered as single dose 30 mins prior to glucose challenge by OGTT relative to control; assay type: functional, organism-based; settings: TDE = time-dependent effect; summary of the method: as §1
Mus musculus [5] = test: Hypoglycemic effect in fasting STZ-induced type-2 diabetic C57BL/6 mouse assessed as decrease in blood glucose AUC (0 to 2 hrs) at 50 mg/kg, po administered as single dose 30 mins prior to glucose challenge by OGTT relative to control; assay type: functional; set-up: scale not given: the % may be the effect or the level left
Summary of the method: (§2)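 Male C57BL/6 mice on high-fat diet (45% kcal fat) for 4 weeks, then STZ 80 mg/kg i.p., then high-fat diet another 4 weeks. Fasting glucose ≥11.1 mmol/L taken as diabetic. Fasted 12 h, n = 6 per group. Oral dose in 0.5% CMC 30 min before oral glucose 2 g/kg. Tail-vein glucose by test strips at −30, 0, 15, 30, 45, 60 and 120 min; AUC0-2h; mean ± SEM.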

Mus musculus [6] = test: Hypoglycemic effect in fasting STZ-induced type-2 diabetic C57BL/6 mouse assessed as decrease in blood glucose AUC (0 to 2 hrs) at 20 mg/kg, po administered as single dose 30 mins prior to glucose challenge measured by OGTT relative to control; assay type: functional; set-up: scale not given: the % may be the effect or the level left; summary of the method: as §2

Chain of Free fatty acid receptor 1 (Homo sapiens) (O14842 whole entry): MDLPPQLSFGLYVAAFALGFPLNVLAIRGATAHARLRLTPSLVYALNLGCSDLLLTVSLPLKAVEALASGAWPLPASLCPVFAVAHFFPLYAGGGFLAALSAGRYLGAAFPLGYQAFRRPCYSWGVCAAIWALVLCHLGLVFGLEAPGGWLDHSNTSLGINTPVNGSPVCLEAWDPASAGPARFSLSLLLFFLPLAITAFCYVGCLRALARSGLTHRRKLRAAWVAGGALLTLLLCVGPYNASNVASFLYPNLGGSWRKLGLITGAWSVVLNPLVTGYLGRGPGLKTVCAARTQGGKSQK

Row | Activity [1] | logD at 24 h, 100 µM [3] | Compound | also measured
1 | 33.8% | 2.08 | Cc1ccc(Cl)cc1-n1cc(COc2ccc3c(c2)OCC3CC(=O)O)nn1 (stereo unspecified) | Activity (Mus musculus [2]): 16.8%; Activity (Mus musculus [4]): Tde
2 | 36.1% | 1.95 | Cc1ccc(Cl)cc1-n1cc(COc2ccc(OCC(=O)O)c(F)c2)nn1 | Activity (Mus musculus [2]): 21.4%; Activity (Mus musculus [5]): 14.2%; Activity (Mus musculus [4]): Tde
3 | 20.4% | 0.92 | O=C(O)COc1ccc(OCc2cn(-c3ccc(F)cc3)nn2)cc1F | 
4 | 3.67% |  | O=C(O)CC1COc2cc(OCc3cn(-c4ccc(OCc5ccccc5)cc4)nn3)ccc21 (stereo unspecified) | 
5 | 24.7% |  | O=C(O)CC1COc2cc(OCc3cn(-c4ccc(Cl)cc4)nn3)ccc21 (stereo unspecified) | Activity (Mus musculus [4]): Tde
6 | 22.7% |  | O=C(O)COc1ccc(OCc2cn(-c3cccc(Cl)c3)nn2)cc1F | 
7 | 0.64% |  | O=C(O)COc1ccc(OCc2cn(-c3ccccc3)nn2)cc1 | 
8 | 11.3% |  | O=C(O)COc1ccc(OCc2cn(-c3ccccc3Cl)nn2)cc1F | 
9 | 7.62% |  | CCOc1ccc(-n2cc(COc3ccc(OCC(=O)O)c(F)c3)nn2)cc1 | 
10 |  |  | Cc1cc(OCCCS(C)(=O)=O)cc(C)c1-c1cccc(COc2ccc3c(c2)OC[C@H]3CC(=O)O)c1 [FASIGLIFAM] | Activity (Mus musculus [6]): 32.5%
11 | 16.4% | 0.89 | Cc1ccc(-n2cc(COc3ccc(OCC(=O)O)cc3)nn2)cc1 | 
12 | 19.4% |  | O=C(O)COc1ccc(OCc2cn(-c3ccc(Cl)cc3)nn2)cc1 | 
13 | 9.34% |  | O=C(O)CC1COc2cc(OCc3cn(-c4ccccc4Cl)nn3)ccc21 (stereo unspecified) | 
14 | 0.76% |  | O=C(O)CC1COc2cc(OCc3cn(-c4ccccc4)nn3)ccc21 (stereo unspecified) | 
15 | 4.53% |  | CC(C)(C)c1ccc(-n2cc(COc3ccc(OCC(=O)O)c(F)c3)nn2)cc1 | 
16 | 19.4% |  | COc1cccc(-n2cc(COc3ccc4c(c3)OCC4CC(=O)O)nn2)c1 (stereo unspecified) | 
17 | 6.69% |  | O=C(O)CC1COc2cc(OCc3cn(-c4ccccc4F)nn3)ccc21 (stereo unspecified) | 
18 | 22.8% | 1.09 | O=C(O)CC1COc2cc(OCc3cn(-c4cccc(Cl)c4)nn3)ccc21 (stereo unspecified) | 
19 | 14.6% |  | COc1ccccc1-n1cc(COc2ccc(OCC(=O)O)c(F)c2)nn1 | 
20 | 5.83% | -0.23 | O=C(O)COc1ccc(OCc2cn(-c3ccccc3)nn2)cc1F | 
21 | 11.8% |  | Cc1cccc(-n2cc(COc3ccc(OCC(=O)O)cc3)nn2)c1 | 
22 | 24.4% | 0.52 | COc1cccc(-n2cc(COc3ccc(OCC(=O)O)c(F)c3)nn2)c1 | Activity (Mus musculus [4]): Tde
23 | 29.7% | 2.16 | O=C(O)COc1ccc(OCc2cn(-c3c(Cl)cccc3Cl)nn2)cc1F | Activity (Mus musculus [2]): 17.7%; Activity (Mus musculus [4]): Tde
24 | 26.1% | 1.37 | O=C(O)COc1ccc(OCc2cn(-c3ccc(Cl)cc3)nn2)cc1F | Activity (Mus musculus [4]): Tde
25 | 21.7% | 1.96 | O=C(O)CC1COc2cc(OCc3cn(-c4c(Cl)cccc4Cl)nn3)ccc21 (stereo unspecified) | 
26 | 13.8% |  | O=C(O)COc1ccc(OCc2cn(-c3ccc(F)cc3)nn2)cc1 | 
